NPY-Y1 PAM-ag – human NPY-Y1 potentiation or agonism, primary screen | 220,000 tested, 0.37% active | NPY-Y1 expressing cells, potentiator/agonist activation | activation, % at 3.6 µM | AID 1304; in the data active means activation above about 33%, passing the limit was not always enough;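 further: cells stimulated with NPY at EC10 then isoproterenol at EC100; 0% = low agonist plus stimulus and 100% = saturating agonist plus stimulus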
Target sequence (P25929 whole entry, looked up): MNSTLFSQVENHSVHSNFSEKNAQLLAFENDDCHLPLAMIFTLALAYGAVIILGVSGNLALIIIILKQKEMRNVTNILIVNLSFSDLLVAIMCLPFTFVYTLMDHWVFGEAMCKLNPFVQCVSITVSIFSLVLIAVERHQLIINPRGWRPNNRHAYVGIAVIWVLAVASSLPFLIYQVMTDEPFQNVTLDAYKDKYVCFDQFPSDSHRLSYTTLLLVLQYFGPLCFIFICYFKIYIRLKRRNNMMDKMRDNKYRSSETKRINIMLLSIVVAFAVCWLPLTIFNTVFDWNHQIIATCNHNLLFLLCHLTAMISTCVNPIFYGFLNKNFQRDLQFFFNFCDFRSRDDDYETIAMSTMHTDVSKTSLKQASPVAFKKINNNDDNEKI
NPY-Y2 antag – blocks the human neuropeptide Y Y2 receptor; P49146; NPY-Y2 expressing cells, antagonist mode; inhibition, % at 2.7 µM; 140,000 tested, 0.99% active; AID 793; in the data active means inhibition above about 17%;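 further: 0% = vehicle with agonist challenge and 100% = reference antagonist with challenge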
NPY-Y1 antag – antagonists of human neuropeptide Y receptor Y1; 200,000 tested, 1% active; inhibition, % at 3.6 µM; HEK293-CNG Y1 cells, membrane potential fluorescence; NPY at EC95, then isoproterenol; P25929; AID 1040;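 active means inhibition above the campaign mean inhibition of all tested compounds plus 3 SD, cut at about 20% in these data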;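 further: 0% = DMSO wells given NPY plus isoproterenol and 100% = isoproterenol alone without NPY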
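Assay system: HEK293 cells with Y1 receptor plus CNG channel | Probe or stimulus: NPY (25 nM), isoproterenol (1 µM), Ro 20-1724 (25 µM) | Timing: Compound incubation 1 h at room temperature, readout 45 min post-stimulation | Measured by: Membrane-potential fluorescent dye readout | Benchmarks: High control isoproterenol alone, low control NPY with isoproterenol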
NPY-Y2 PAM-ag – potentiates or activates human NPY-Y2 receptor; P49146; cells expressing NPY-Y2, potentiator/agonist read-out; activation, % at 3.6 µM; 220,000 tested, 0.45% active; in the data active means activation above about 27%;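 further: cells stimulated with NPY near EC25 plus isoproterenol at EC100; 0% = vehicle plus submaximal agonist and 100% = vehicle plus saturating agonist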
NPY-Y2 confirm – confirmation of human NPY-Y2 receptor potentiators or agonists. shares compounds with NPY-Y2 PAM-ag. cell-based NPY-Y2 potentiator/agonist assay. 450 tested, 20% active. activation, % at 3.6 µM; in the data active means activation above about 33%
NPY-Y1 potentiator – counter-screen for NPY-Y2 potentiators or agonists: NPY-Y1 potentiators or agonists; shares compounds with NPY-Y2 PAM-ag; Y1 HEK293-CNG cells, membrane potential fluorescence; activation, % at 3.6 µM; 450 tested, 20% active; AID 1651; in the data active means activation above about 45%;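 further: cells stimulated with submaximal NPY then isoproterenol with phosphodiesterase inhibitor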
NPY-Y1 agonist 2 – counter-screen for NPY-Y2 potentiators: agonists of human NPY-Y1. HEK293 Y1-CNGC, membrane potential fluorescence, agonism. 450 tested, 37% active. activation, % at 3.6 µM. shares compounds with NPY-Y2 PAM-ag. AID 1702;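 active means activation above the mean of DMSO-only control wells plus 3 SD, cut at about 18% in these data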;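 further: cells stimulated with 1 µM isoproterenol plus the PDE inhibitor Ro 20-1724; 0% = isoproterenol with DMSO and no NPY and 100% = 40 nM NPY; Y1 agonists lower the membrane potential dye signal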
CNGC inhibitor – cyclic nucleotide gated channel inhibition as counter-screen. shares compounds with NPY-Y2 PAM-ag. HEK293-CNG parental, isoproterenol cAMP, membrane potential fluorescence. inhibition, % at 3.6 µM. 450 tested, 32% active;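 active means inhibition above the control-well mean plus 3 SD of those wells, cut at about 22% in these data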;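 further: 0% = DMSO with isoproterenol and 100% = DMSO without isoproterenol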
NPY-Y2 ag 2 – counter-screen for NPY-Y2 potentiators: agonists of human NPY-Y2; activation, % at 3.6 µM; shares compounds with NPY-Y2 PAM-ag; AID 1710; HEK293 Y2/CNGC cells, membrane potential fluorescence, agonist mode; 450 tested, 56% active;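 active means activation above the mean of solvent-only control wells plus 3 SD, cut at about 10% in these data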;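 further: cells stimulated by isoproterenol with no NPY added so direct agonism is tested; 0% = DMSO with isoproterenol alone and 100% = NPY at EC100 plus isoproterenol; agonism lowers probe fluorescence through less cAMP and CNG channel opening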
* = called active by the depositor; . = no result given. Only some compounds are listed: those with a hit (about 1.8% of all), similar ones and a draw of the others.

SMILES | NPY-Y1 PAM-ag | NPY-Y2 antag | NPY-Y1 antag | NPY-Y2 PAM-ag | NPY-Y2 confirm | NPY-Y1 potentiator | NPY-Y1 agonist 2 | CNGC inhibitor | NPY-Y2 ag 2
O=C(/C(N=Nc1cccc([N+](=O)[O-])c1)=C(/O)c1ccc(Br)cc1)C(F)(F)F | 28.2 | . | . | 41.0* | 31.1 | 10.6 | 15.5 | 14.7 | 19.6*
Cc1ncc(CO)c(/C=N/NC(=S)Nc2ccc(C(C)C)cc2)c1O | 17.6 | . | . | -2.4 | . | . | . | . | .
O=C(Nc1cccc([N+](=O)[O-])c1)c1cccc(C(=O)Nc2cccc([N+](=O)[O-])c2)c1 | -24.3 | . | . | 17.7 | . | . | . | . | .
Cc1cccc(Cl)c1NC(=O)N1CCCN(c2nc3ccc(Cl)cc3s2)CC1 | 18.1 | . | . | 45.5* | 6.1 | -28.7 | -7.3 | -4.9 | 8.6
[O-]/[N+](=C\c1ccncc1)c1ccc(Br)cc1 | 41.1 | 2.1 | -5.1 | 57.2* | 12.9 | 20.4 | 20.0* | 1.4 | 7.3
CC(C)CC(=O)Nc1nnc(CSCc2ccc(F)cc2)s1 | 11.4 | . | . | -19.9 | . | . | . | . | .
O=C(Oc1cccc2cccnc12)c1ccc2c(c1)OCCO2 | -20.7 | 8.7 | 5.5 | -4.8 | . | . | . | . | .
Cc1ccc(/C=N/NC(=O)CNC(=O)c2ccc(S(=O)(=O)N3CCCC3)cc2)o1 | 28.5 | . | -2.4 | 83.8* | -4.1 | -1.2 | -11.5 | 0.0 | -6.0
Nc1sc(-c2ccccc2)cc1-c1n[nH]c(=S)n1C1CCCCC1 | 1.1 | . | . | 102.0* | 19.4 | 18.9 | 10.5 | 17.4 | 24.6*
COc1ccc(C(c2nnnn2Cc2ccccc2)N2CCN(C(=O)c3ccco3)CC2)cc1 (stereo unspecified) | 8.3 | 2.6 | 2.2 | 3.0 | . | . | . | . | .
O=c1cc(CN2CCC3(CC2)OCCO3)c2c(ccc3ccccc32)o1 | -10.3 | 6.9 | 3.6 | -12.6 | . | . | . | . | .
CCOc1ccccc1CN1CCN(Cc2ccc(C)o2)CC1CCO (stereo unspecified) | -20.8 | . | 1.1 | -17.5 | . | . | . | . | .
CC(C)COC(=O)NC1c2ccccc2Oc2ccccc21 | -38.0 | . | . | 99.9* | -17.2 | -32.9 | -32.4 | -20.7 | -8.3
CC(C)(C)n1cc(S(=O)(=O)c2ccccc2)[nH]c1=O | -2.5 | . | 3.0 | 41.2* | -0.5 | 2.0 | -1.8 | 0.2 | 9.2
COc1ccc(C(=O)c2sc(NC(C)C)nc2N)cc1OC | 3.6 | 5.5 | 2.6 | -18.3 | . | . | . | . | .
C=CCc1ccccc1OCC(O)CN1CCN(c2ccc(C)cc2)CC1 (stereo unspecified) | 45.2 | 7.1 | -4.9 | 43.6* | 28.5 | 31.1 | 54.5* | -0.4 | 46.6*
CC(C)c1nnc(NC(=O)CCC(=O)Nc2ccc3cn[nH]c3c2)s1 | -3.6 | . | . | 38.8* | 0.1 | -0.9 | 3.5 | 5.9 | 13.4*
Oc1ccccc1-c1nc(NCC2CCCO2)c2ccccc2n1 (stereo unspecified) | 22.0 | -0.7 | -4.2 | 41.1* | 37.3* | 24.4 | 17.3 | 24.4* | 19.1*
CCN=c1scc(-c2cccs2)n1/N=C/c1cc(OC)ccc1O | -13.5 | 3.5 | -1.1 | -0.7 | . | . | . | . | .
Cc1ncccc1C(=O)N1CCCC(C(=O)c2ccc3c4c(cccc24)CC3)C1 (stereo unspecified) | -9.4 | . | -0.3 | 72.2* | 1.1 | 2.5 | -6.9 | 7.5 | 7.8
COC(=O)c1c(C)[nH]c(C)c1-c1ccccc1Cl | 0.5 | 2.5 | 3.7 | 19.2 | . | . | . | . | .
CC1CCN(CCCNC(=O)c2ccc3c(=O)n(CCc4ccccc4)c(=O)[nH]c3c2)CC1 | 0.1 | 0.4 | -1.9 | 17.6 | . | . | . | . | .
O=C(O)c1ccc(Oc2c(C(F)(F)F)oc3cc(O)ccc3c2=O)cc1 | 12.2 | . | 10.8 | 39.2* | -1.0 | -0.6 | -12.8 | -0.4 | -2.5
Cc1cccc(-n2c(N)cc(=O)nc2SCC(=O)Nc2cc(C)on2)c1 | 34.4 | 1.7 | 3.0 | 78.7* | -4.4 | 2.4 | -5.5 | -3.7 | -7.9
Cn1ncc(N=Cc2ccccc2)c1C(=O)Nc1cccc(Cl)c1 | -17.5 | 1.2 | -3.9 | -0.4 | . | . | . | . | .
Cc1ccc(C(=O)n2nc(-n3cccc3)c3c(C)cc(C)nc32)cc1 | 28.8 | . | -4.8 | 57.3* | 16.7 | 28.5 | 23.5* | 2.6 | 17.9*
